Assay results collected from several papers.
Compare with care: the assays were run in different laboratories.
Target: 5-hydroxytryptamine receptor 1A (HTR1A, Homo sapiens, UniProt P08908)
Residues used in one study (P08908 1-422): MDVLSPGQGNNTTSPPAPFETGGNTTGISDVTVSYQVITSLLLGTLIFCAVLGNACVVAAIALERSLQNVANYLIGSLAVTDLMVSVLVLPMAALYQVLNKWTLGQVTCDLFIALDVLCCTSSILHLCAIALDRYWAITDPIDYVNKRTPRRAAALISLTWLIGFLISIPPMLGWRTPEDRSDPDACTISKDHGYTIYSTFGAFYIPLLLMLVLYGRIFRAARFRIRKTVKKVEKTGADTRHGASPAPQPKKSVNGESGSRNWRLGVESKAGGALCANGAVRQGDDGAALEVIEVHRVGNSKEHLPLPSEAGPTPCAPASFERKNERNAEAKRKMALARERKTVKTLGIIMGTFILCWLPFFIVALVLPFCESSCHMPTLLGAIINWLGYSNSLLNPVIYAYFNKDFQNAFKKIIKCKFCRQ

`CN(C)CCc1c[nH]c2cccc(O)c12` gave a Ki of 84 nM (ligand displacement; radioligand).
`CCCCCNC(=N)N/N=C/c1c[nH]c2ccc(OC)cc12` gave an IC50 of 143 nM (ligand displacement; radioligand).
For `CN1C[C@@H](CO)C=C2c3cccc4[nH]cc(c34)C[C@H]21`, the IC50 was 2.3 nM (ligand displacement; radioligand).
For `COCCCN1CCN(c2ccccc2OC)CC1`, the Ki was 110 nM (cell-free assay).
For `NCCc1c[nH]c2cccc(O)c12`, the Ki was 44 nM (ligand displacement; radioligand).
`CC[C@@H](CO)NC(=O)[C@@H]1C=C2c3cccc4c3c(cn4C)C[C@H]2N(C)C1` gave a Ki of 70 nM (cell-free assay).
The Ki of `C[C@H](N)Cn1ncc2ccc3c(c21)CCCO3` is reported as 294 nM (cell-free assay; radioligand).
With `CC(CCc1ccccc1)NC(C)C(O)c1ccc(O)cc1` (stereo not drawn) the IC50 was 11800 nM (calcium signal; antagonist).
The Ki of `NCCc1c[nH]c2cc(F)ccc12` is reported as 267 nM (ligand displacement; radioligand).
